In test [1] the target is T1, Proteasome subunit beta type-9 (Homo sapiens, UniProt P28065).
T1 sequence (P28065 whole entry): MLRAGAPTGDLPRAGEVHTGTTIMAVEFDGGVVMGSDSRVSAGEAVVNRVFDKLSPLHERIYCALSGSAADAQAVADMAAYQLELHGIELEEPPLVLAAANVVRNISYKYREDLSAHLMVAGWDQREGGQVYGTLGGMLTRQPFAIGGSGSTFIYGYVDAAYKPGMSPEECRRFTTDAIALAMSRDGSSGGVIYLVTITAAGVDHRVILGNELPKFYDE
The test is described as follows: Inhibition of 20S immunoproteasome beta 1 in human Raji cell lysates after 1 hr by competitive ABPP assay. The class given is subcellular, Lysate. The gist of the method: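 Raji cells were sonicated in 3 volumes of Tris pH 7.5 lysis buffer containing DTT, MgCl₂, sucrose, 2 mM ATP and 0.05% digitonin. Lysate (5 μg protein, in buffer with 2 mM ATP and glycerol) was preincubated with inhibitor for 1 h at 37 °C, then with a cocktail of three fluorescent ABPs for 1 h. […] In-gel fluorescence densitometry was normalized to mock. IC50 came from the mean of three experiments.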

Test [2] concerns the target T2, Proteasome Macropain subunit MB1 (Homo sapiens, UniProt P28074).
T2 sequence (P28074 whole entry): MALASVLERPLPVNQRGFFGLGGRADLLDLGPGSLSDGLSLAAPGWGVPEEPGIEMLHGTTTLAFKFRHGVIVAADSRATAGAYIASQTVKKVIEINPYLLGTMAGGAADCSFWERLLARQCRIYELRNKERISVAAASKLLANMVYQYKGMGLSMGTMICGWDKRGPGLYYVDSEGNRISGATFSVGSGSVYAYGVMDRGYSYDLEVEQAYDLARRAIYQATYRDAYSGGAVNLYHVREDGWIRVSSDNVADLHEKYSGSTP
The test is described as follows: Inhibition of 20S constitutive proteasome beta 5 chymotrypsin-like activity in human RPMI8226 cell lysates after 1 hr by coomassie brilliant blue staining-based fluorescence assay. Type of test: subcellular, Lysate. The gist of the method: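 Cells at (5–8)×10⁵ cells/mL were exposed to inhibitor for 1 h at 37 °C, washed in PBS and lysed on ice for 1 h in digitonin/ATP buffer. Residual activity was read by cocktail-ABP labeling, SDS-PAGE and fluorescence densitometry relative to mock, with Coomassie staining correcting for loading. IC50 came from three independent experiments.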

Test [3] concerns the target T3, Proteasome subunit beta type-10 (Homo sapiens) (UniProt P40306).
T3 sequence (whole entry): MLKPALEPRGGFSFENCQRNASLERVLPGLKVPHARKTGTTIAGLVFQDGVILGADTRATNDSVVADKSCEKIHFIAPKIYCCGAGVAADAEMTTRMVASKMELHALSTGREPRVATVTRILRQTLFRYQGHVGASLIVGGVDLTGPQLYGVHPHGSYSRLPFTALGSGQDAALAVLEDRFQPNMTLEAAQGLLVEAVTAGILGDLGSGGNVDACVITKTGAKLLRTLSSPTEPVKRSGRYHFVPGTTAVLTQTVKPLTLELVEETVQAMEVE
The test is described as follows: Inhibition of Morp-Ala-Tyr(O-C2H4-BODIPY(FL))-1-DecAla-EK binding to 20S immunoproteasome beta 2 in human Raji cell lysates at 0.3 uM in presence of 3-probe mixture by competitive ABPP assay. The class given is subcellular. Conditions: Lysate.

Test [4] concerns the target T3, Proteasome subunit beta type-10 (Homo sapiens). Nature of the test: Inhibition of Morp-Ala-Tyr(O-C2H4-BODIPY(FL))-1-DecAla-EK binding to immunoproteasome beta 2 in human Raji cell lysates at 0.3 uM by competitive ABPP assay. Conditions: Lysate. Type of test: subcellular. In outline: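 Raji lysate was preincubated with inhibitor, then labeled with the BODIPY(FL) probe alone. β2i labeling was read by in-gel fluorescence at Cy2 settings after SDS-PAGE.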

Test [5] deals with T4, Proteasome subunit beta type-10 (Homo sapiens, UniProt P40306).
T4 sequence (P40306 whole entry): T3 sequence (whole entry)
The test is described as follows: Inhibition of 20S immunoproteasome beta 2 in human Raji cell lysates after 1 hr by competitive ABPP assay. Type of test: subcellular, Lysate.

In test [6] the target is T4, Proteasome subunit beta type-10. Nature of the test: Inhibition of 20S immunoproteasome beta 2 (unknown origin) by cell based ABPP assay. In outline:
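Living RPMI-8226 cells, (5–8) ×10^5 cells/mL, exposed to inhibitor 1 h at 37 °C, washed, lysed in digitonin buffer 1 h on ice; residual activity labelled with cocktail ABPs, SDS-PAGE in-gel fluorescence, bands divided by mock, Coomassie staining to correct loading. IC50 from mean of three independent experiments.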

Test [7] has the same target. Nature of the test: Inhibition of 20S immunoproteasome beta 2 in human RPMI8226 cell lysates after 1 hr by coomassie brilliant blue staining-based fluorescence assay. Type of test: subcellular, Lysate.
Test [8] has as its target Proteasome Macropain subunit (Homo sapiens) (UniProt P49721). Nature of the test: Inhibition of Morp-Ala-Tyr(O-C2H4-BODIPY(FL))-1-DecAla-EK binding to 20S constitutive proteasome beta 2 in human Raji cell lysates at 0.3 uM in presence of 3-probe mixture by competitive ABPP assay. Type of test: subcellular. Conditions: Lysate.
Test [9] concerns the target T5, Proteasome subunit beta type-8 (Homo sapiens, UniProt P28062).
T5 sequence (P28062 whole entry): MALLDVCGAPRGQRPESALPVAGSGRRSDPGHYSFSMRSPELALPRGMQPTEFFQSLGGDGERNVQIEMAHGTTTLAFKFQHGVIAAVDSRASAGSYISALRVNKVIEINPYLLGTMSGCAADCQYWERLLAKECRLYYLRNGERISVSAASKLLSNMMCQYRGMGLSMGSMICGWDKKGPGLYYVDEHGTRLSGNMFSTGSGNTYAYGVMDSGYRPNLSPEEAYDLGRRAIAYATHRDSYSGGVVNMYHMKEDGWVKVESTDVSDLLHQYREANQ
Nature of the test: Inhibition of 20S immunoproteasome beta 5 in human RPMI8226 cell lysates after 1 hr by coomassie brilliant blue staining-based fluorescence assay. The class given is subcellular, Lysate. In outline:
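Living RPMI-8226 cells were grown in RPMI-1640 with 10% FCS. Cells at (5–8)×10⁵ cells/mL were exposed to inhibitor for 1 h at 37 °C, washed in PBS and lysed on ice for 1 h in digitonin/ATP buffer. Residual activity was read by cocktail-ABP labeling, SDS-PAGE and fluorescence densitometry relative to mock, with Coomassie staining correcting for loading. IC50 came from three independent experiments.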

Calls of active or inactive are those of the source. The calls are words filed in the database; no cut-off is given here.

As usually defined, the IC50 is the concentration at which inhibition is half-maximal.

As to `CC(C)C[C@H](NC(=O)[C@H](Cc1ccccc1)N=[N+]=[N-])C(=O)N[C@@H](C)C(=O)N[C@H](/C=C/S(C)(=O)=O)Cc1ccc(CN)cc1`, the concentration for half-maximal inhibition (IC50) in test [1] is over 100 µM; in [2], over 10 µM; in test [5], 0.14 µM; in test [6], 0.325 µM; in [7] it was over 10 µM; in test [9], over 10 µM. Moreover, the inhibition result in test [3], in test [4] and in [8] was “Active” each time.

For the origin of these results see ChEMBL document CHEMBL4368918, “Structure-Based Design of Inhibitors Selective for Human Proteasome β2c or β2i Subunits” (J Med Chem, 2019).
